Experimental data of several laboratories.
Target: Wee1-like protein kinase (WEE1, Homo sapiens, UniProt P30291)

F[C@@H]1CCN(c2nccc(-c3cnn4ncccc34)n2)C1
remaining binding (binding; 1 µM): 100%

FC(F)(F)c1ccc2c(c1)nc(-c1cccnc1)n2C1CC1
remaining binding (cell-free assay; competition with immobilised ligand; 1 µM): 93%

CN(C)c1nccc(-c2cnc3ncccn23)n1
remaining binding (binding; 1 µM): 100%

C=CC(=O)N1CCC(C(=O)NCC(=O)N2CCN(c3nc(-c4cnc(N)nc4C(F)F)nc(N4CCOCC4)n3)CC2)CC1
remaining binding (binding; competition with immobilised ligand; 1 µM): 89%

CN(C)c1nccc(-c2cnn3ncccc23)n1
remaining binding (binding; 1 µM): 80%

CO[C@@H](C)c1c(Nc2ccc([C@@H](N(C)C(=O)C3CCS(=O)(=O)CC3)C(F)(F)F)cc2)cnc2cc(Cl)nn12
remaining binding (cell-free assay; competition with immobilised ligand; 1 µM): 92%

CN(CCCC(F)(F)F)c1nccc(-c2cnn3ncccc23)n1
remaining binding (binding; 1 µM): 100%

O=C(c1ccc(Nc2nccc(-c3cc4ccccc4s3)n2)cc1)N1CCC(N2CCCC2)CC1
remaining binding (binding; competition with immobilised ligand; 1 µM): 83%

Cn1nc(C(=O)NCc2ccc(C(=O)O)cc2)cc1-c1ccc2[nH]ccc2c1
remaining binding (cell-free assay; competition with immobilised ligand; 0.1 µM): 100%

O=C(NCCCN1CCOCC1)c1ccc(Nc2ncc(Cl)c(-c3ccc(Cl)s3)n2)cc1
remaining binding (binding; competition with immobilised ligand; 1 µM): 15%

COc1ncc2cc3ccccc3nc2c1C#N
remaining binding (cell-free assay; competition with immobilised ligand; 5 µM): 98%

Cc1nccc(COC(=O)N2C[C@@H]3[C@@H](CNC(=O)c4ccc5[nH]nnc5c4)[C@@H]3C2)n1
remaining binding (cell-free assay; competition with immobilised ligand; 1 µM): 100%

C[C@@H]1CCN(c2nccc(-c3cnn4ncccc34)n2)C1
remaining binding (binding; 1 µM): 100%

Cc1cnc(Nc2ccc(C(=O)N3CCC(N4CCCC4)CC3)cc2)nc1-c1cc2ccccc2s1
remaining binding (binding; competition with immobilised ligand; 1 µM): 4.2%

Cc1cnn2ncc(-c3ccnc(N(C)C)n3)c2c1
remaining binding (binding; 1 µM): 100%

CCCOc1ccc([C@@H]2[C@@H](C(=O)O)[C@H](c3ccc4c(c3)OCO4)CN2CC(=O)Nc2c(CC)cccc2CC)cc1
remaining binding (cell-free assay; competition with immobilised ligand; 1 µM): 95%

CNC(=O)[C@@H]1CC[C@@H](n2c(-c3ccc4cnccc4c3)nc3ccc(C(=O)NCc4cccc(C(N)=O)c4)cc32)C1
remaining binding (binding; competition with immobilised ligand; 1 µM): 98%

O=C(NCC1CCOCC1)c1n[nH]cc1NC(=O)c1c(F)cccc1F
remaining binding (binding; competition with immobilised ligand; 1 µM): 97%

O=C(NCc1ncc(C(F)(F)F)cc1Cl)c1ccc2c(c1)C1(CCS(=O)(=O)CC1)[C@@H](C1CC1)N2S(=O)(=O)c1ccc(F)cc1
remaining binding (cell-free assay; competition with immobilised ligand; 1 µM): 100%

Nc1ncc2c(n1)-c1c([nH]c3ccc(C#CC4CC4)cc13)CCCC2
remaining binding (binding; competition with immobilised ligand; 1 µM): 87%

O=C1CCc2cc(Nc3cc(OC4CCOCC4)c([N+](=O)[O-])cc3Cl)ccc2N1
remaining binding (cell-free assay; competition with immobilised ligand; 1 µM): 99%

N[C@@H]1CCN(c2nccc(-c3cnn4ncccc34)n2)C1
remaining binding (binding; 1 µM): 100%
